pIC50: −log10 of the molar value.
Target: Prothrombin (Homo sapiens, UniProt P00734)
Experiment: Inhibition of human alpha-thrombin assessed as spectrozyme TH hydrolysis after 10 mins by spectrophotometric analysis
Summary of the method: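 Human α-thrombin (~5 nM initial) preincubated 10 min with inhibitor (4 μg/ml to 5 mg/ml stocks) at 25 °C. Buffer: 20 mM Tris-HCl pH 7.4, 100 mM NaCl, 2.5 mM CaCl2, 0.1% PEG 8000. Fractional residual activity fitted to logistic equation (Hill slope fixed at 1) for IC50 and efficacy ΔY.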

pIC50: < 2.60
SMILES: CCOC(=O)c1c(C)oc2cc(OC(=O)N3CCOCC3)c(OS(=O)(=O)O)cc12
